Here are results for 17 molecules from ChEMBL document CHEMBL1126914 (J Med Chem, 1993).

The target in test [1] is Delta-type opioid receptor (Rattus norvegicus, UniProt P33533). Kind of test: Binding affinity was determined on delta [3H]DPDPE site in rat brain synaptosomes by radioreceptor assay. The test is classed as subcellular. A digest of the protocol: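 δ sites labelled with 0.62 nM [3H]DPDPE; rat brain (minus cerebella) P2 synaptosomes, preincubated to remove endogenous opioids, 1.6 mg protein; 2 h at 22 °C in duplicate. Nonspecific defined with 1 μM DPDPE. Rapid filtration on GF/C filters with ice-cold buffered BSA washes; liquid scintillation counting; Ki from IC50 by Cheng–Prusoff.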
Delta-type opioid receptor, sequence (P33533 whole entry): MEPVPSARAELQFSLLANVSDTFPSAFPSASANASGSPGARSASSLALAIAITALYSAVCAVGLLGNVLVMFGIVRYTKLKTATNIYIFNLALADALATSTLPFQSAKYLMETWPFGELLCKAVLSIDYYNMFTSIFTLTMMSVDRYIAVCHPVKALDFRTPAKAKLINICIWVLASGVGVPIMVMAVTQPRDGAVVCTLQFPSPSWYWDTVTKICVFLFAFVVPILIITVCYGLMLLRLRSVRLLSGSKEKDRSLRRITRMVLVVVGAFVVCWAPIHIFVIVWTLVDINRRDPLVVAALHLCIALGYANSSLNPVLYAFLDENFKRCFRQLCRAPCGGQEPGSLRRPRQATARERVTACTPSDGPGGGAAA

The target of another test is Mu-type opioid receptor (Rattus norvegicus, UniProt P33535). In words: Binding affinity was determined on mu [3H]DAGO site in rat brain synaptosomes by radioreceptor assay. It counts as subcellular. The gist of the method: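 μ sites labelled with 0.68 nM [3H]DAGO; rat brain (minus cerebella) P2 synaptosomes, preincubated to remove endogenous opioids, 1.6 mg protein; 2 h at 22 °C in duplicate. Nonspecific defined with 1 μM DAGO. Rapid filtration on GF/C filters, washes with ice-cold buffered BSA; scintillation counting; Ki via Cheng–Prusoff from IC50.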
Mu-type opioid receptor, sequence (P33535 whole entry): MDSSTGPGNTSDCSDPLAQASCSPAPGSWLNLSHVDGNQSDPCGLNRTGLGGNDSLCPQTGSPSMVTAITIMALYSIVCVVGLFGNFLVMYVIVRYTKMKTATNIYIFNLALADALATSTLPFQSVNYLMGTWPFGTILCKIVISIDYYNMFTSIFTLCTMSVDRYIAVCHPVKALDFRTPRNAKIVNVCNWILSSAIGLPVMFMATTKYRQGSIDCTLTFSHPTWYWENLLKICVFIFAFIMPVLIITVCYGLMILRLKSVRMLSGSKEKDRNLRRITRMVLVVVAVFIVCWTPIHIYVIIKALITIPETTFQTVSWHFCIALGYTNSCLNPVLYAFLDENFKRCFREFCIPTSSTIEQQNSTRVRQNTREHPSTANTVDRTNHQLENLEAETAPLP

Test [2] in a line: Bioselectivity ratio of compound as guinea pig ileum to mouse vas deferens was determined. The test is classed as functional. The gist of the method: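 GPI/MVD ratio of IC50s. GPI: 2–3 cm segments in Krebs with 70 μM hexamethonium and 0.125 μM mepyramine, 36 °C, 95% O2/5% CO2; transmural 0.5 ms, 0.1 Hz pulses at 1.5× maximal (~30 V); isotonic recording. MVD: 33 °C, field stimulation 0.1 Hz, 1 ms, 40 V; isometric recording. IC50 is 50% twitch inhibition, from four experiments.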

Square brackets hold non-standard residues; d marks the D form. Peptide text beside a SMILES is read from it. Tic = O=C(O)[C@@H]1Cc2ccccc2CN1; Aic = NC1(C(=O)O)Cc2ccccc2C1 A value given as a limit tells only on which side of the number the result lay.

Take `CC(C)[C@H](NC(=O)[C@H](CC(=O)O)NC(=O)[C@H](Cc1ccccc1)N(C)C(=O)[C@@H](C)NC(=O)[C@@H](N)Cc1ccc(O)cc1)C(=O)N[C@H](C(=O)NCC(N)=O)C(C)C`: the inhibition constant Ki was determined as 284 nM in test [1] and 19000 nM at Mu-type opioid receptor.
The corresponding values for `CC(C)[C@H](NC(=O)[C@H](CC(=O)O)NC(=O)[C@H](Cc1ccc2ccccc2c1)NC(=O)[C@@H](C)NC(=O)[C@@H](N)Cc1ccc(O)cc1)C(=O)N[C@H](C(=O)NCC(N)=O)C(C)C` are 10.7 nM and 770 nM.
Turning to `CC(C)[C@H](NC(=O)[C@H](CC(=O)O)NC(=O)[C@H](Cc1cnc[nH]1)NC(=O)[C@@H](C)NC(=O)[C@@H](N)Cc1ccc(O)cc1)C(=O)N[C@H](C(=O)NCC(N)=O)C(C)C`, the Ki in test [1] turned out to be 45.5 nM; on Mu-type opioid receptor, 3720 nM.
In the case of `CC(C)[C@H](NC(=O)[C@H](CC(=O)O)NC(=O)[C@H](Cc1c[nH]c2ccccc12)NC(=O)[C@@H](C)NC(=O)[C@@H](N)Cc1ccc(O)cc1)C(=O)N[C@H](C(=O)NCC(N)=O)C(C)C`, the Ki in test [1] was 2.34 nM; at Mu-type opioid receptor, 323 nM.
With `CC(C)[C@H](NC(=O)[C@H](CC(=O)O)NC(=O)/C(=C\c1ccccc1)NC(=O)[C@@H](C)NC(=O)[C@@H](N)Cc1ccc(O)cc1)C(=O)N[C@H](C(=O)NCC(N)=O)C(C)C`, the Ki in test [1] amounted to 4.23 nM; on Mu-type opioid receptor, 114 nM.
The corresponding values for `CC(C)[C@H](NC(=O)[C@H](CC(=O)O)NC(=O)[C@H](CCc1ccccc1)NC(=O)[C@@H](C)NC(=O)[C@@H](N)Cc1ccc(O)cc1)C(=O)N[C@H](C(=O)NCC(N)=O)C(C)C` are 4.84 nM and 326 nM.
The corresponding values for `CC(C)[C@H](NC(=O)[C@H](CC(=O)O)NC(=O)[C@H](Cc1ccc(O)cc1)NC(=O)[C@@H](C)NC(=O)[C@@H](N)Cc1ccc(O)cc1)C(=O)N[C@H](C(=O)NCC(N)=O)C(C)C` are 34 nM and 1180 nM.
As for `CC(C)[C@H](NC(=O)[C@H](CC(=O)O)NC(=O)[C@H](Cc1cccc2ccccc12)NC(=O)[C@@H](C)NC(=O)[C@@H](N)Cc1ccc(O)cc1)C(=O)N[C@H](C(=O)NCC(N)=O)C(C)C`, the figures for the inhibition constant Ki (in test [1]; on Mu-type opioid receptor) were 0.61 nM and 279 nM, respectively.
Take `COc1ccc(C[C@H](NC(=O)[C@@H](C)NC(=O)[C@@H](N)Cc2ccc(O)cc2)C(=O)N[C@@H](CC(=O)O)C(=O)N[C@H](C(=O)N[C@H](C(=O)NCC(N)=O)C(C)C)C(C)C)cc1`: the Ki was found to be 45.4 nM in test [1] and 526 nM at Mu-type opioid receptor.
The corresponding values for `CC(C)[C@H](NC(=O)[C@H](CC(=O)O)NC(=O)[C@@H](NC(=O)[C@@H](C)NC(=O)[C@@H](N)Cc1ccc(O)cc1)c1ccccc1)C(=O)N[C@H](C(=O)NCC(N)=O)C(C)C` are 2.85 nM and 3750 nM.
For the molecule `CC(C)[C@H](NC(=O)[C@H](CC(=O)O)NC(=O)C1(NC(=O)[C@@H](C)NC(=O)[C@@H](N)Cc2ccc(O)cc2)Cc2ccccc2C1)C(=O)N[C@H](C(=O)NCC(N)=O)C(C)C` (H-Y[dA][Aic]DVVG-NH2), the Ki in test [1] was determined as 0.2 nM; at Mu-type opioid receptor, 56.2 nM. For the same molecule, in test [2], the Ratio turned out to be 900.
For the molecule `CC(C)[C@H](NC(=O)[C@H](CC(=O)O)NC(=O)[C@@H]1Cc2ccccc2CN1C(=O)[C@@H](C)NC(=O)[C@@H](N)Cc1ccc(O)cc1)C(=O)N[C@H](C(=O)NCC(N)=O)C(C)C` (H-Y[dA][Tic]DVVG-NH2), the inhibition constant Ki in test [1] is 90.2 nM; at Mu-type opioid receptor, 7810 nM. Further, the Ratio in test [2] is >65.
The corresponding values for `CC(C)[C@H](NC(=O)[C@H](CC(=O)O)NC(=O)[C@](C)(Cc1ccccc1)NC(=O)[C@@H](C)NC(=O)[C@@H](N)Cc1ccc(O)cc1)C(=O)N[C@H](C(=O)NCC(N)=O)C(C)C` (single isomer, unassigned; 6) are 69.1 nM, 1360 nM and >18.
`CC(C)[C@H](NC(=O)[C@H](CC(=O)O)NC(=O)[C@](C)(Cc1ccccc1)NC(=O)[C@@H](C)NC(=O)[C@@H](N)Cc1ccc(O)cc1)C(=O)N[C@H](C(=O)NCC(N)=O)C(C)C` (single isomer, unassigned; 6a): the inhibition constant (Ki) in test [1] stood at 48.6 nM; on Mu-type opioid receptor, 3400 nM. Also, the Ratio in test [2] is reported as >20.
Consider `CC(C)[C@H](NC(=O)[C@H](CC(=O)O)NC(=O)C1(NC(=O)[C@@H](C)NC(=O)[C@@H](N)Cc2ccc(O)cc2)CCc2ccccc2C1)C(=O)N[C@H](C(=O)NCC(N)=O)C(C)C` (single isomer, unassigned; 15), for which the Ki is 0.07 nM in test [1] and 178 nM on Mu-type opioid receptor. Besides, in test [2], the Ratio came out at 3522.
`CC(C)[C@H](NC(=O)[C@H](CC(=O)O)NC(=O)C1(NC(=O)[C@@H](C)NC(=O)[C@@H](N)Cc2ccc(O)cc2)CCc2ccccc2C1)C(=O)N[C@H](C(=O)NCC(N)=O)C(C)C` (single isomer, unassigned; 15a): the results for the Ki (in test [1]; at Mu-type opioid receptor) were 0.12 nM and 82.3 nM, respectively. The Ratio in test [2] stood at 606.
As to `CC(C)[C@H](NC(=O)[C@H](CC(=O)O)NC(=O)[C@H](Cc1ccccc1)NC(=O)[C@@H](C)NC(=O)[C@@H](N)Cc1ccc(O)cc1)C(=O)N[C@H](C(=O)NCC(N)=O)C(C)C` [DELTORPHIN C], the inhibition constant Ki in test [1] was determined as 0.31 nM; at Mu-type opioid receptor it was 205 nM.

Usually Ki stands for a dissociation constant, usually derived from enzyme kinetics or from competition with a known ligand.
